Measured values published in PubChem BioAssay AID504383 (The Scripps Research Institute Molecular Screening Center, 2011).
In all, about 2,500 compounds went through this assay and about 1,200 (48%) were called active. The set was probably picked from earlier hits. This is one part of the list. Values without a mark were called inactive.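 How the source made its calls: active means mean activation above the low control average plus 3 SD, as set in the primary screen (cut at about 12% in these data); inactive means the rest.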

target: Troponin I, cardiac muscle (Homo sapiens) + Troponin T, cardiac muscle (Homo sapiens) + Troponin C, slow skeletal and cardiac muscles (Homo sapiens) (UniProt P19429+P45379+P63316); assay: calcium sensitizers of cardiac thin filaments – biochemical, IANBD-TnC fluorescence, triplicate, confirmation (AID 504383); conditions: IANBD-labeled cardiac RTF, Ca2+ sensitivity fluorescence; at 7.2 µM; active compounds read high; scaled from EC20 to saturating calcium; tested at EC20 calcium, 0.472 mM;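 further: 0% = DMSO at 0.472 mM calcium and 100% = DMSO at 2.9 mM calcium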
Summary of the method: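 material = labelled regulated thin filaments | probe or stimulus = Ca2+ 0.472 mM, EC20 level | dosing = single nominal compound dose of 7.2 µM | schedule = 15 min at 25 °C | signal = fluorescence intensity of labelled filaments | evaluation = fluorescence gain scaled between EC20 and EC100 calcium controls | benchmarks = low control EC20 calcium, high control EC100 calcium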

SMILES	activation
FC(F)(F)c1ccc(-c2nc(=S)[nH][nH]2)cc1	8.3%
CCOc1cc(/C=C2\NC(=O)NC2=O)cc([N+](=O)[O-])c1O	8.6%
O=C(COC(=O)C1CCC(=O)N1)Nc1ccc(Oc2ccccc2)cc1 (centres undefined)	5.98%
O=C(CSc1nc2ccccc2s1)c1cc2ccccc2o1	14.8% (active)
CCOC(=O)c1cc2c(s1)-c1ccccc1CC2	0.58%
Cc1ccc(C)c(C(=O)CSc2n[nH]c(C(C)C)n2)c1	128% (active)
NS(=O)(=O)c1ccc(-c2ccc(/C=C3\SC(=S)N(C4CCS(=O)(=O)C4)C3=O)o2)cc1 (centres undefined)	17.8% (active)
Brc1ccc(C2=CC(c3ccco3)n3ncnc3N2)cc1 (centres undefined)	7.55%
CC[n+]1c(/C=C/C=C/N(C(C)=O)c2ccccc2)sc2ccccc21	135% (active)
CC1=CC2=NC(=O)/C(=C\c3ccc(-c4cccc(Cl)c4)o3)C(=N)N2O1	101% (active)
Cc1ccc(C)c(N2CCN(C(=O)c3cc4ccccn4n3)CC2)c1	21.1% (active)
COc1cc(NC(=O)C2CCCCN2)ccc1OCC(C)C (centres undefined)	15.1% (active)
Cc1ccc(O)c(C(=O)c2cc(C#N)c(=O)n(-c3nccs3)c2)c1	8.02%
Clc1ccc(-n2cc(-c3ccc(Br)cc3)[n+]3c2CCCCC3)cc1	0.54%
Cc1cc(Br)c2c(c1)C(O)(N1CCCCC1C)C(=O)N2 (centres undefined)	12.6% (active)
CN1CC=C2C(C#N)=C(N)C(C#N)(C#N)C(Cc3ccccc3)C2C1 (centres undefined)	12.3% (active)
Cc1ccc2nc3nc(NCC4CCCO4)c(C(=O)NC4CCCC4)cc3c(=O)n2c1 (centres undefined)	12.9% (active)
CCOc1ccc2nc3cc(NCc4ccc(OC)cc4)ccc3c(N)c2c1	4.24%
CCOc1c2ccc(C(=O)NCc3ccc(C)cc3)cc2nn1CCOC	0.03%
CC(C)n1cnc2c(NCc3ccccc3)cc(N[C@H](C)CO)cc21	-7.72%
Cc1cc(Cl)ccc1OCC(=O)Nc1nc(-c2cccs2)cs1	-1.8%
COCCN1C(=O)/C(=C/c2ccc(N3CCCC3)cc2C)SC1=S	0.91%
NC(=O)N/N=C/c1ccc(N2CCOCC2)s1	3.82%
O=S1(=O)CCOC[C@H](CC2CCCCC2)N1Cc1ccccc1	3.3%

SMILES	activation
O=C(c1ccccc1)c1ccccc1C(=O)c1ccccc1	12.7% (active)
CCC(CO)[n+]1c(C)cc(/C=C2\Sc3ccccc3N2Cc2ccccc2)cc1C (centres undefined)	3.94%
COc1ccc(-n2nnnc2SCC(=O)c2cc3ccccc3o2)cc1	40.8% (active)
Cc1nc(-n2[nH]c3c(c2=O)CCCC3)[nH]c(=O)c1Cc1ccccc1	28% (active)
CC1=CC(=C(C#N)C#N)C=C(C)N1Cc1ccc(Cl)cc1	52.2% (active)
COc1ccc(/C=N/NC(=O)C(Cc2c[nH]c3ccccc23)NC(=O)OCC(C)C)cc1[N+](=O)[O-] (centres undefined)	7.99%
OCCN=C1CCCc2c1[nH]c1ccc(Cl)cc21	10.9%
CCN1CC=C2C(C1)C(c1ccc(Cl)s1)C(C#N)=C(N)C2(C#N)C#N (centres undefined)	19.5% (active)
Cc1cccc(N=Nc2c(O)[nH]c3ccc(F)cc23)c1	7.58%
C=CC[C@@H](CC(=O)N(CCO)Cc1ccccc1)C(=O)N[C@@H](COC(=O)[C@@H](CC=C)Cc1ccc(F)cc1)Cc1ccccc1	0.1%
CN(C)c1ccc(/C=C/c2nc3ccccc3c(=O)n2-c2ccc(C(=O)O)cc2)cc1	2.26%
CCCCCC(C)NC(=S)NC(=O)c1cc(S(=O)(=O)N2CCOCC2)ccc1C (centres undefined)	6.76%
O=C(OCCN1C(=O)c2cccc3c(N4CCOCC4)ccc(c23)C1=O)c1ccccc1Cl	13.6% (active)
CCOC(=O)c1c(C)oc2c1c(C=NCCO)c(O)c1ccccc12	4.94%
Cc1[nH]c(C)c(S(=O)(=O)N2c3ccccc3CC2C)c1C(=O)N1CCCCC1 (centres undefined)	137% (active)
CC(C)(C)NCc1cc(Cl)ccc1OCc1cccs1	47% (active)
Cn1cnnc1Sc1nc2ccccc2nc1NS(=O)(=O)c1ccccc1	26.2% (active)
CCOc1ccc(-c2ncncc2-c2ccccc2OC)c(O)c1	5.97%
Cc1onc(-c2c(F)cccc2Cl)c1C(N)=S	25.8% (active)
CC(C)CN1CCN(Cc2cccn2-c2ccc(Cl)cn2)CC1CCO (centres undefined)	155% (active)
CCNC(=O)COc1ccc(-c2ccccc2)cc1	4.33%
CN(C)c1ccc(/C=C(\C#N)C(=O)c2ccccc2)cc1	9.54%
CCOC(=O)C1CCCN(C2=NC(=O)/C(=C/c3ccc(N(C)C)cc3)S2)C1 (centres undefined)	8.97%
C[C@H](CO)N1C[C@H](C)[C@@H](CN(C)C(=O)Nc2ccc(F)cc2)Oc2ccc(NS(C)(=O)=O)cc2C1=O	9.89%

SMILES	activation
Cc1ccc(CNc2cccnc2)cc1	1.46%
Cc1ccc(NC(=O)CN(C)C(=O)COC(=O)COc2ccc(C#N)cc2)cc1	3.65%
CC(=O)c1cccc(Nc2cc(C)nc3ccc(C)cc23)c1	25.6% (active)
Cc1ccc(C(=O)N/C(=C/c2ccc(-c3ccc([N+](=O)[O-])cc3)o2)C(=O)NCCCN(C)C)cc1	5.11%
CN(C)NC(=O)c1ccc([N+](=O)[O-])s1	31.3% (active)
Cc1ccc(/C=C2/SC(=O)NC2=S)o1	29.6% (active)
C=CCn1c(=O)/c(=C/c2cc(OC)c(OC)c(OC)c2)s/c1=C(/C#N)c1nc2ccccc2n1C	8.61%
Cc1cc(N2C(=O)C(O)=C(C(=O)c3cccs3)C2c2ccc(F)cc2)no1 (centres undefined)	23.8% (active)
CCOC(=O)/C(=C/C=C1\Sc2cc(C)c(C)cc2N1CC)C(C)=O	4.3%
COC(=O)c1c(=O)n(O)c2ccc(OC)cc2[n+]1[O-]	16.1% (active)
O=C(NCc1ccccc1Cl)c1ccc2nc[nH]c2c1	6.6%
CSCCC(NC(=O)c1ccc(Cl)cc1)C(=O)OCC(=O)c1ccc[nH]1 (centres undefined)	9.46%
COc1ccc(-c2nnc(-c3cccnc3)o2)cc1	48.2% (active)
O=C(/C=C/c1ccccc1[N+](=O)[O-])Nc1cccnc1	5.57%
CC(C)(C)c1cc(NCc2ccccn2)n2ncc(-c3ccc(Cl)cc3)c2n1	7.76%
CC(C)CNC(=S)NC(=O)c1ccccc1Cl	106% (active)
Cc1ccc(C2NC(=O)c3c(sc4c3CCN(C)C4)N2)o1 (centres undefined)	12.6% (active)
COc1ccc(/C=C/c2nc3sc4c(c3c(=O)o2)CCC4)cc1	292% (active)
S=C(Nc1ccc(Cl)cc1)N(CCCN1CCOCC1)Cc1ccco1	11.2%
N#C/C(=C\c1ccc(N2CCOCC2)o1)C(=O)N1CCOCC1	6.09%
CCC(=O)N/C(=N/c1nc(C)cc(C)n1)Nc1ccccc1	7.51%
CCSC1=N/C(=C\C=C2/Oc3ccccc3N2CC)C(=O)S1	31.9% (active)
O=c1[nH]c2c(s1)C=Nc1ccccc1N2	2.27%
O=C(Cc1ccccc1)Nc1cccc(-c2nc3ncccc3o2)c1	15.3% (active)

SMILES	activation
COc1cc2c3nnc(-c4ccc(F)cc4)c-3cn(Cc3cccc(F)c3)c2cc1OC	446% (active)
CN1CCc2c(sc3c2C(=O)NC(c2cccs2)N3)C1 (centres undefined)	9.65%
N#CC12COC3(CCCCC3C1(C#N)C#N)OC2=N (centres undefined)	2.01%
Cc1ccc(CN2CCN(Cc3ccc(-n4cccn4)cc3C)CC2CCO)cc1 (centres undefined)	108% (active)
CC(=O)Nc1ccc(S(=O)(=O)Nc2nc3ccccc3nc2Nc2ccc(N)cc2)cc1	5.97%
CC(=O)c1ccc(NC(=O)C2CCCN(S(=O)(=O)c3c(C)[nH]c(=O)[nH]c3=O)C2)cc1 (centres undefined)	58.6% (active)
N=c1c2c(ncn1Cc1ccco1)Oc1cc(O)ccc1C2c1ccccc1 (centres undefined)	127% (active)
O=C(Nc1nc(-c2nc3ccccc3s2)cs1)C1COc2ccccc2O1 (centres undefined)	43.4% (active)
COc1ccccc1N=C1NC(=O)/C(=C/c2ccc(N(C)C)cc2)S1	10.9%
O=C(Nc1cc2c(cc1Br)OCCCO2)c1cccnc1	2.74%
CC(C)(CN1CCc2ccccc2C1)NS(=O)(=O)c1ccc(Cl)cc1	2.24%
COc1ccc(COc2cc(-c3cccc(OC)c3)nc3ccc(NC(=O)c4ccc(C)cc4)cc23)cc1	1.71%
Cn1c(=O)c2cc(NCc3ccccc3)nnc2n(C)c1=O	13.9% (active)
Cc1nnc(SCC(=O)NC(C)(C)C)n1C1CCCCC1	45% (active)
Cc1ccccc1S(=O)(=O)Cc1ccc(C(=O)NCCN(C)Cc2ccccc2)o1	28.6% (active)
Cc1cc(C(=O)O)ccc1-c1ccc(/C=C2\SC(=O)N(CC(=O)Nc3ccc4c(c3)OCO4)C2=O)o1	11.4%
CC(=O)Nc1ccc2nc3c(=O)n(C)c(=O)n(C)c3nc2c1	18.8% (active)
COc1ccc(-n2c(O)c(/C=N/NS(=O)(=O)c3cc(C)ccc3C)c3ccccc3c2=O)cc1OC	10.9%
N#C/C(=C\c1ccc(N2CCOCC2)o1)c1nc2ccccc2[nH]1	29.6% (active)
O=C1/C(=C\c2c(NCCOCCO)nc3ccccn3c2=O)SC(=S)N1Cc1ccco1	92.6% (active)
CCN(CC(=O)Nc1ccccc1C(=O)NC1CC1)Cc1cccs1	89.2% (active)
COc1ccc(-n2nc3c(N4CCC(C(=O)NCc5ccco5)CC4)nnc(C)c3c2C)cc1	4.51%
